Source: PubChem BioAssay
A selection: hits, their analogues and other compounds. The true share with any hit is near 2.8%.
PP1 inh = PP1-alpha (human) inhibition in PP5 counter-screen. inhibition, % at 6.7 µM. P62136. 320,000 tested, 0.9% active. purified PP1alpha, OMFP fluorescence;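 active = inhibition above the mean inhibition of all tested compounds plus 3 SD, computed separately for each screening campaign, cut at about 15% in these data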
Target sequence (P62136 whole entry, looked up): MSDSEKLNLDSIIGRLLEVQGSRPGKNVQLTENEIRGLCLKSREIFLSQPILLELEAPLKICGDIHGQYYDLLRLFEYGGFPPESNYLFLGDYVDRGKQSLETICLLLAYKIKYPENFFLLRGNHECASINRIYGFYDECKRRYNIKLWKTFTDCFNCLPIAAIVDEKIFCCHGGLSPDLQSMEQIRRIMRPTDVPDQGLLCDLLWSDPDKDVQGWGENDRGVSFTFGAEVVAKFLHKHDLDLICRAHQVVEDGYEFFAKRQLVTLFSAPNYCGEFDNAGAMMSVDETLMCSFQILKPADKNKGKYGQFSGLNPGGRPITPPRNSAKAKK
T cruzi inh = T. cruzi replication inhibition | inhibition, % (test concentration not listed) | 300,000 tested, 1.4% active | T. cruzi beta-gal in NIH3T3, luminescence, 90 h;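 active = mean inhibition across valid replicates above about 55%, limit read from the data; inconclusive = mean below that limit but half or more replicates reach it; inactive = mean below it, under half of replicates reach it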;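 also: signal also drops with host cell toxicity which is not excluded here; 0% = plate median of DMSO wells and 100% = zero luminescence signal; higher percent means less beta-gal luminescence so fewer parasites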
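compound dosing = single 50 nL compound addition per well in DMSO | material = NIH/3T3 host cells with β-galactosidase reporter T. cruzi | input = 5,000 host fibroblasts per well | timing = ≥90 h infection period, 3 h prior cell attachment | read-out basis = percent inhibition of parasite-derived β-gal signal | detection = GalScreen β-gal luminescence, detergent lysis, 60 min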
p-CIP stab down = lowers stability of the mouse p/CIP coactivator protein; decrease of EGFP signal, % at 10 µM; F442A p/CIP-EGFP cells, EGFP fluorescence, 16 h; 290,000 tested, 0.01% active; Q05BA5;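 active = EGFP signal decrease of at least 30% at 10 µM or well 3 SD below plate mean, unless failing retest; inactive = the rest, including hits failing retest or dose response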
AI-2 QS mod = modulators of Vibrio harveyi AI-2 quorum sensing system; activity change, % at 7.5 µM; Vibrio harveyi JMH597 AI-2 luminescence/OD600 ratio, 9 h; hits give low values; strain lacks LuxN and CqsS sensors; 0 = neutral-control median; 300,000 tested, 0.4% active; AID 2094; in the data active = activity change below about -75%, passing the limit was not always enough; inconclusive = no clear call, values can overlap the other calls;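 also: luminescence divided by OD600 gain over 9 h not by final OD600 alone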
UBC13 polyUb = blocks human UBC13 polyubiquitin chain formation. P61088. TR-FRET. inhibition, % at 20 µM. 330,000 tested, 0.47% active; in the data active = inhibition above about 45%, passing the limit was not always enough; inconclusive = no clear call, values can overlap the other calls
Target sequence (P61088 whole entry, looked up): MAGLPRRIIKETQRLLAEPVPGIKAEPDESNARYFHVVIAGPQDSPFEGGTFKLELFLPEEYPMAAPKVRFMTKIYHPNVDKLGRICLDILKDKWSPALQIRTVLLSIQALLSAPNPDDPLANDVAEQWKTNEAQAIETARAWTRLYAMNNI
The depositor's hits bear a star; u = inconclusive; x = no result shown; ! = not confirmed by another sample.

SMILES | PP1 inh | T cruzi inh | p-CIP stab down | AI-2 QS mod | UBC13 polyUb
O=C(O)/C=C/C(=O)c1ccc2c(c1)CCc1ccccc1-2 | 1 | -19 | x | -89* | -21
Cc1nn(C(C)C)c(C)c1CN1CCCC(C(=O)c2cccc(OC(C)C)c2)C1 (stereo unspecified) | -6 | 49 | -10 | 20 | 12
CC1CCN(C(=O)COc2ccc3ccccc3c2Br)CC1 | -2 | 9 | -10 | 2 | -8
CC(=O)Nc1ccc(NC(=O)C2C3C=CC(C3)C2C(=O)O)cc1 (stereo unspecified) | -1 | -7 | -6 | -4 | -2
CCC(=O)OCC(=O)Nc1cc([N+](=O)[O-])ccc1OC | -3 | -6 | 0 | 12 | 2
CCOC(=O)c1ccc(NC(=O)C2C3CCC(C3)C2C(=O)O)cc1 (stereo unspecified) | -1 | -4 | 3 | 17 | -2
COc1cccc(CNc2ncnc3ccc(-c4c(C)noc4C)cc23)c1 | 2 | x | x | x | u
Cc1cc(NS(=O)(=O)c2ccc(NC(=O)Cc3cccs3)cc2)no1 | -4 | -10 | -4 | -78* | 6
COCCNC(=O)c1cc(S(=O)(=O)N(C)c2ccccc2OC)ccc1C | -2 | -7 | -11 | 35 | -5
O=C1CCCc2ccccc2N1Cc1cccc(F)c1 | 3 | -7 | 1 | 24 | -4
c1ccc(CNc2c3ccccc3nc3ccccc23)cc1 | 0 | 57* | -13 | 22 | 1
COc1ccccc1-n1c(-c2ccccc2)c[n+]2c1CCc1ccccc1-2 | -2 | 76*! | -8 | 41 | 4
CC(=O)Nc1ccc(C(=O)CCl)cc1 | -1 | x | x | x | 5
Cc1cc(C)c2nc(C)cc(N/N=C/c3ccc(O)cc3)c2c1 | 8 | 64* | -8 | 3 | u
CC(C)(C)NC(=O)CSc1nc2ccc(NC(=O)CSc3nnnn3Cc3ccccc3)cc2s1 | 16* | 12 | 4 | 24 | -24
N#Cc1ccc(COn2nnc3ccccc32)cc1 | -5 | -29 | -1 | 28 | -1
O=C(NNC(=S)NC(=O)c1cccc([N+](=O)[O-])c1)c1ccc(O)cc1 | -4 | -11 | -3 | 39 | 3
CC(/C=C/c1ccccc1)=N/NC(=O)c1cnccn1 | -2 | -11 | -11 | 13 | -3
Cc1nnc(NCCc2ccccc2)c2ccccc12 | 2 | 22 | 2 | 32 | 4
Cc1cc(N2CCN(C)CC2)ccc1NC(=O)c1c2c(nc3ccccc13)CCN(Cc1ccccc1)C2 | -3 | 58* | 13 | 7 | 19
CC(C)(C)c1ccc(C(=O)N/C(=C\c2cccs2)C(=O)N2CCOCC2)cc1 | 3 | -10 | -3 | 19 | -5
CCC(=O)c1ccc(OCC(=O)OCC(=O)NCCCc2ccccc2)cc1 | -3 | 2 | x | 16 | 3
O=C(COC(=O)c1ccco1)NC12CC3CC(CC(C3)C1)C2 | x | x | x | x | 1
c1ccc(-c2ncc(-c3ccn[nH]3)s2)cc1 | 16* | -51 | 13 | 10 | 10
O=C(Nc1ccc(-c2nc3ccccc3o2)cc1)c1ccc(N2CCOCC2)c([N+](=O)[O-])c1 | -5 | 57* | -18 | 30 | -29
SMILES | PP1 inh | T cruzi inh | p-CIP stab down | AI-2 QS mod | UBC13 polyUb
NC(=S)N/N=C/c1ccc(-n2nncc2-c2ccc(Cl)cc2)cc1 | 2 | 57* | -29 | 13 | -6
O=C(CCCn1cnc([N+](=O)[O-])n1)Nc1ccc(F)c(Cl)c1 | -7 | 60* | 2 | 28 | 1
OC[C@H]1OC(O)[C@@H](O)[C@@H](O)[C@@H]1O (stereo partly specified) | -3 | -15 | x | 4 | 6
Cc1ccc2sc(N(CCCN(C)C)C(=O)c3ccc(S(=O)(=O)N4CCc5ccccc5C4)cc3)nc2c1C | 15* | 48 | x | 10 | 24
COc1ccc2[nH]c3c(c2c1)CCN1C(=O)N([C@@H](C)C(=O)NC2CCN(Cc4ccccc4)CC2)C(=O)[C@]31C | -3 | 64* | 6 | -2 | 15
O=[N+]([O-])c1nn(-c2ccccc2)n(O)c1=NCCc1ccccc1 | 0 | 58* | 0 | 38 | -20
COc1cc(/C=C/c2ccc3cccc(O)c3n2)cc(Br)c1OC | 15* | 72* | -3 | 19 | -12
CC1CCC(C(C)C)C(OC(=O)C[n+]2cc(-c3ccc(Cl)cc3)n3c2CCCCC3)C1 (stereo unspecified) | 1 | 56* | -26 | 39 | 34
CC(C(=O)N1CCc2ccccc21)N1CCN(Cc2ccccc2)CC1 (stereo unspecified) | -2 | 56* | -10 | 3 | 5
Cc1ccccc1C(=O)Nc1nc(-c2cccnc2)cs1 | 1 | -17 | -3 | 6 | 3
O=[N+]([O-])c1cccc(/C=N/Nc2nc(C(Cl)(Cl)Cl)nc3ccccc23)c1 | 0 | 18 | 5 | 10 | -15
CCOC(=O)c1c(C)n(C)c2ccc(OCC(O)CNC(CC)CO)cc12 (stereo unspecified) | 2 | 7 | -6 | 10 | 10
CC1=N/C(=C\c2ccc(OC(C)C)cc2)C(=O)N1c1ccc(C(=O)O)cc1 | 1 | -10 | 2 | -83* | -22
CNC(=O)/C(C#N)=C/c1cn(CC(=O)NCc2ccco2)c2ccccc12 | 3 | 10 | 19 | 22 | -11
O=C(Nc1ccc([N+](=O)[O-])cn1)c1cc(-c2cccc(Cl)c2)nc2ccccc12 | 0 | 56* | -2 | 17 | -18
CCNc1nc(NCC)nc(N/N=C/c2ccc([N+](=O)[O-])o2)n1 | -2 | 47 | 9 | -158* | -32
O=c1c2ccccc2nc(/C=C/c2ccc([N+](=O)[O-])cc2)n1CCCO | 10 | 9 | 3 | 23 | 6
CCOc1ccc(S(=O)(=O)n2nc(C)c(S(=O)(=O)N3CCOCC3)c2C)cc1 | 2 | 1 | -2 | 26 | -10
O=C(CCC(=O)Nc1ccc(Cl)cc1Cl)N/N=C/c1ccc([N+](=O)[O-])o1 | -1 | 60* | -8 | u | -8
O=C(O)CC(CC(=O)O)(C(=O)O)c1ccccc1 | 1 | -8 | -10 | 33 | -12
COc1ccc(CN2CCCC(CO)(Cc3cccc(Cl)c3)C2)cc1OC (stereo unspecified) | 0 | 55* | -14 | 12 | 1
Oc1c(CN2CCCCC2)cc(Br)c2cccnc12 | 9 | 56* | 1 | -87* | -27
Oc1cccc(/C=N/NC(=S)Nc2cccnc2)c1O | -1 | -17 | -3 | -84* | x
O=C(N/N=C\c1ccc([N+](=O)[O-])o1)c1cncc(Br)c1 | 1 | 58* | -9 | -41 | -11
O=[N+]([O-])c1cc(Cl)cc(/C=N\Nc2ccccn2)c1O | -4 | 57* | 2 | 48 | -121
